Consider five compounds from ChEMBL document CHEMBL1121813, “Dihydrochalcone sweeteners. A study of the atypical temporal phenomena” (1981).

What all share (type): functional
Assay [1] is filed under the species Homo sapiens. Description: Experimentally determined perceived intensity of compound at a concentration of 1000 ppm (mean value). Summed up:
(§1)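 Trained human sensory panel of judges tasted aqueous solutions of the compound. Samples had to be ≥95 weight % pure (HPLC, proton titration, Karl Fischer), non-mutagenic in five Salmonella typhimurium strains with and without microsomal activation, and non-toxic in a single-oral-dose mouse test. Perceived intensity (Ip) was read from time–intensity curves at 4- or 6-s intervals and averaged. Outliers at the 95% level were rejected by t-value. Values reported as mean (2Sm).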

The species entered for assay [2] is Homo sapiens. Description: Percentage of judgments reporting an aftertaste at a concentration of 1000 ppm. Summed up: (§2)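 Trained judges tasted aqueous solutions of the compounds, which had to be ≥95 weight percent pure and to have passed mutagenicity and single oral dose toxicity screening. The value is the percentage of panel judgments reporting an aftertaste. Where given, its character is recorded as sweet, bitter or bitter-sweet.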

The species entered for assay [3] is Homo sapiens. Description: Number of taste judgments per compound.
For assay [4], the species on record is Homo sapiens. Description: Experimentally determined perceived intensity of compound at a concentration of 250 ppm (mean value). Summed up:
as §1

Assay [5] is filed under the species Homo sapiens. Nature of the assay: Sour character at a concentration of 250 ppm (mean value). Summed up: (§3)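 Trained human sensory panel (Swartz method) tasted dilute aqueous solutions of the compounds, which had to be ≥95 weight percent pure and free of mutagenicity and toxicity. Taste character is reported as the mean value with 2S_m limits. Data deviating excessively at the 95% confidence level were rejected by the t-value method.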

The species named for assay [6] is Homo sapiens. Description: Intensity calculated on a molar basis relative to a 0.25 M sucrose solution at a concentration of 250 ppm (mean value). In a few lines:
(§4)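 Trained human judges tasted aqueous solutions of the test compound; compounds were first required to be ≥95 weight percent pure and free of mutagenicity (five Salmonella typhimurium strains, ± microsomal activation) and of single oral dose mouse toxicity. Molar intensity I_m = perceived intensity × (0.25 M sucrose / compound molar concentration). The mean is reported with 2S_m limits; outliers were rejected at 95% confidence by t-value.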

For assay [7], the species on record is Homo sapiens. Nature of the assay: Bitter character at a concentration of 250 ppm (mean value). Summed up:
(§5)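 Trained human panel tasted aqueous solutions. Each judge reported whether there was an aftertaste and its character (sweet, bitter or bitter-sweet). The value is the percentage of judgments reporting a bitter aftertaste.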

Assay [8] is filed under the species Homo sapiens. Nature of the assay: Salty character at a concentration of 250 ppm (mean value). Summed up:
as §3

For assay [9], the species on record is Homo sapiens. Nature of the assay: Other taste character at a concentration of 250 ppm (mean value). Summed up:
as §3

Assay [10] is filed under the species Homo sapiens. Nature of the assay: Intensity calculated on a weight basis relative to an 85500 ppm sucrose solution at a concentration of 250 ppm (mean value). Summed up: (§6)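 Trained human panel tasted aqueous solutions of purity-checked (≥95 weight percent) compounds cleared for mutagenicity and mouse oral toxicity. Weight-basis intensity I_w = perceived intensity × (85500 ppm sucrose / compound concentration in ppm). The mean is reported with 2S_m limits; data deviating excessively at 95% confidence were rejected by the t-value method.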

The species named for assay [11] is Homo sapiens. Nature of the assay: Sweet / Bitter character at a concentration of 250 ppm (mean value); 14/86.
The species entered for assay [12] is Homo sapiens. Nature of the assay: Sweet character at a concentration of 250 ppm (mean value). In a few lines: as §3
For assay [13], the species on record is Homo sapiens. Description: Percentage of judgments reporting an aftertaste at a concentration of 250 ppm and character thereof. Summed up:
as §2

The species entered for assay [14] is Homo sapiens. Nature of the assay: Sour character at a concentration of 240 ppm (mean value). Summed up: as §3
Assay [15] is filed under the species Homo sapiens. Nature of the assay: Intensity calculated on a molar basis relative to a 0.25 M sucrose solution at a concentration of 240 ppm (mean value). Summed up:
as §4

The species named for assay [16] is Homo sapiens. Nature of the assay: Sweet character at a concentration of 240 ppm (mean value). Summed up:
as §3

The species named for assay [17] is Homo sapiens. Description: Intensity calculated on a weight basis relative to an 85500 ppm sucrose solution at a concentration of 240 ppm (mean value). In a few lines: as §6
The species named for assay [18] is Homo sapiens. Nature of the assay: Bitter character at a concentration of 240 ppm (mean value). In a few lines: as §5
Assay [19] is filed under the species Homo sapiens. Description: Salty character at a concentration of 240 ppm (mean value). In a few lines: as §3
The species entered for assay [20] is Homo sapiens. Description: Percentage of judgments reporting an aftertaste at a concentration of 240 ppm and character thereof. Summed up: as §2
The species named for assay [21] is Homo sapiens. Nature of the assay: Other taste character at a concentration of 240 ppm (mean value). In a few lines: as §3
Assay [22] is filed under the species Homo sapiens. Description: Experimentally determined perceived intensity of compound at a concentration of 240 ppm (mean value). Summed up:
as §1

The species entered for assay [23] is Homo sapiens. Nature of the assay: Sweet / Bitter character at a concentration of 240 ppm (mean value); 0/100.
The species entered for assay [24] is Homo sapiens. Nature of the assay: Sour character at a concentration of 251 ppm (mean value). Summed up:
as §3

For assay [25], the species on record is Homo sapiens. Description: Intensity calculated on a weight basis relative to an 85500 ppm sucrose solution at a concentration of 251 ppm (mean value). Summed up:
as §6

The species named for assay [26] is Homo sapiens. Description: Sweet / Bitter character at a concentration of 251 ppm (mean value); 51/49.
For assay [27], the species on record is Homo sapiens. Nature of the assay: Sweet character at a concentration of 251 ppm (mean value). Summed up: as §3
For assay [28], the species on record is Homo sapiens. Nature of the assay: Bitter character at a concentration of 251 ppm (mean value). In a few lines:
as §5

The species named for assay [29] is Homo sapiens. Description: Other taste character at a concentration of 251 ppm (mean value). Summed up:
as §3

For assay [30], the species on record is Homo sapiens. Description: Experimentally determined perceived intensity of compound at a concentration of 251 ppm (mean value). Summed up: as §1
For assay [31], the species on record is Homo sapiens. Nature of the assay: Salty character at a concentration of 251 ppm (mean value). In a few lines:
as §3

For assay [32], the species on record is Homo sapiens. Description: Intensity calculated on a molar basis relative to a 0.25 M sucrose solution at a concentration of 251 ppm (mean value). In a few lines: as §4
Assay [33] is filed under the species Homo sapiens. Nature of the assay: Percentage of judgments reporting an aftertaste at a concentration of 251 ppm and character thereof. In a few lines: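 Trained human sensory panel; compounds tasted in aqueous solution. Before panel work, compounds had to be ≥95 weight percent pure (HPLC, proton titration, Karl Fischer) and free of mutagenicity (five Salmonella typhimurium strains, ± microsomal activation) and single oral dose mouse toxicity. Value is the percentage of judgments reporting an aftertaste, with its character recorded as sweet, bitter or bitter-sweet.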

The species entered for assay [34] is Homo sapiens. Description: Sour character at a concentration of 260 ppm (mean value).
For assay [35], the species on record is Homo sapiens. Nature of the assay: Percentage of judgments reporting an aftertaste at a concentration of 260 ppm and character thereof. Summed up:
as §2

The species entered for assay [36] is Homo sapiens. Nature of the assay: Intensity calculated on a weight basis relative to an 85500 ppm sucrose solution at a concentration of 260 ppm (mean value). In a few lines: as §6
The species named for assay [37] is Homo sapiens. Description: Experimentally determined perceived intensity of compound at a concentration of 260 ppm (mean value). In a few lines:
as §1

The species entered for assay [38] is Homo sapiens. Nature of the assay: Sweet / Bitter character at a concentration of 260 ppm (mean value); 94/6.
The species named for assay [39] is Homo sapiens. Description: Bitter character at a concentration of 260 ppm (mean value). In a few lines:
as §5

The species named for assay [40] is Homo sapiens. Description: Sweet character at a concentration of 260 ppm (mean value).
Assay [41] is filed under the species Homo sapiens. Nature of the assay: Salty character at a concentration of 260 ppm (mean value).
The species named for assay [42] is Homo sapiens. Nature of the assay: Intensity calculated on a molar basis relative to a 0.25 M sucrose solution at a concentration of 260 ppm (mean value). Summed up: as §4
For assay [43], the species on record is Homo sapiens. Description: Other taste character at a concentration of 260 ppm (mean value). Summed up:
as §3

In [1], `COc1ccc(CCC(=O)OC2C[C@](O)(C(=O)O)C[C@@H](O)[C@H]2O)cc1O` (some centres not stated) yielded an IP of 0. Further, the Judgments in [2] amounted to 0; in [3], 1.

Consider `O=C([O-])COc1cc(O)c(C(=O)CCc2ccc(Cl)c(O)c2)c(O)c1.[Na+]`, for which the IP in assay [4] is given as 0.28. For the same compound, the Taste character in assay [5] was 0; in [7], 70; in [8], 0; in [9] it was 19; in assay [11], 14; in [12], 11. Moreover, the IM in [6] is 31. In addition, the Judgments was determined as 12 in assay [3] and 0 in assay [13]. For the same compound, the IW in [10] was 27.

Turning to `COc1ccc(CCCc2c(O)cc(OCC(=O)[O-])cc2O)cc1O.[Na+]`, the Taste character in [14] was found to be 0; in assay [16], 0; in assay [18] it was 100; in assay [19], 0; in assay [21] it was 0; in [23] it was 0. For the same compound, the IM in assay [15] is on record as 4. The IW in assay [17] is 4. Moreover, the Judgments is listed as 12 in [3] and 0 in assay [20]. This compound also displayed an IP in [22] of 0.01.

For `CCCOc1ccc(CCC(=O)c2c(O)cc(OCC(=O)[O-])cc2O)cc1O.[Na+]`, the Taste character in assay [24] worked out at 0; in [26] it was 51; in [27], 39; in [28], 38; in [29] it was 23; in assay [31], 0. Also, the IW in [25] was 240. For the same compound, the Judgments came out at 12 in assay [3] and 100 in [33]. The same compound showed an IP in assay [30] of 0.72. Moreover, the IM in assay [32] is 300.

As for `COc1ccc(CCC(=O)c2c(O)cc(OCC(=O)[O-])cc2O)cc1O.[Na+]`, the Taste character in assay [34] is 0; in assay [38] it was 94; in assay [39] it was 5; in [40] it was 76; in assay [41] it was 0; in assay [43], 19. The Judgments turned out to be 100 in assay [35] and 12 in [3]. Also, the IW in assay [36] is reported as 300. Further, in assay [37], the IP was found to be 0.9. In addition, in assay [42], the IM is given as 330.
